# Screening results from PubChem.
# Hits are enriched below; roughly 2% of the tested compounds scored in any of these assays.
# NR2E3 ag-1: NR2E3 agonists in two-hybrid cells, primary screen, cell-based, luminescence, CHO-S, Gal4-NCOR/VP16-NR2E3. Photoreceptor-specific nuclear receptor (Homo sapiens), Q9Y5X4. luciferase. inhibition of corepressor binding, % at 3.98 µM. 360,000 compounds, 0.35% hits. AID 602229, 2012;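 active means inhibition above the mean of all tested compounds plus 3 SD, cut at about 70% in these data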;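 further: 0% = DMSO with NR2E3 transfected cells and 100% = cells lacking NR2E3 construct; higher means lower luciferase signal from less NR2E3 corepressor binding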
# PG9 Ab binder: binders of HIV-1 gp120 antibody PG9, primary screen, biochemical, TR-FRET. TR-FRET gp120-PG9 antibody binding. HIV-1 gp120 / PG9 antibody interaction. inhibition, % at 6.7 µM. AID 624416, 2012. 360,000 compounds, 0.43% hits; in the data active means inhibition above about 8.5%
# NR1D1 modulator: modulators of Rev-erb alpha DNA binding, primary screen, biochemical, FITC-DNA, fluorescence polarization, uHTS. Nuclear receptor subfamily 1 group D member 1 (Homo sapiens), P20393. Rev-erbα–FITC-DNA binding, 90 min. activity, % at 10 µM. 370,000 compounds, 0.79% hits;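 active means activity above about 14%, limit read from the data; passing the limit was not always enough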;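 further: 0% = DMSO wells with 35 nM protein and 100% = DMSO wells with 750 nM protein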
# Target sequence (P20393 whole entry, looked up): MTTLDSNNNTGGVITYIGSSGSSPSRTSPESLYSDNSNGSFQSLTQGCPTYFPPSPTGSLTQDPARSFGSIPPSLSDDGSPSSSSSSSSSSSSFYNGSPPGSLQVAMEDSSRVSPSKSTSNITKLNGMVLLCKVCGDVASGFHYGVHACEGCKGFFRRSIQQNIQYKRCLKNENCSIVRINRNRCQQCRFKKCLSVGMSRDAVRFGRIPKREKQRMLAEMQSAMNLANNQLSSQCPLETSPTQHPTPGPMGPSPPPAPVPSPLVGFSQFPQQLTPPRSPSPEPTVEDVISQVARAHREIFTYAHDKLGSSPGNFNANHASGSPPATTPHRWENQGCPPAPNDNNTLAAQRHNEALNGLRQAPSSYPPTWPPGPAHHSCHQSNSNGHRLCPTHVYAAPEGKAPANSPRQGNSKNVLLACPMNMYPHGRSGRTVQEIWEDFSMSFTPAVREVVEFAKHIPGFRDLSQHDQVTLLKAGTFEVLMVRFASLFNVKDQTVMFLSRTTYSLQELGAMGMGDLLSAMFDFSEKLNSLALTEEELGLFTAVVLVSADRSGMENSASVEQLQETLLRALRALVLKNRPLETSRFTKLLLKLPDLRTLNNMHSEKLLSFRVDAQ
# NR2E3 ag-2: inhibitors of NR2E3-RetCOR corepressor binding, primary screen, NR2E3 agonist project, biochemical, TR-FRET, GST-NR2E3, biotin-RetCOR; Photoreceptor-specific nuclear receptor (Homo sapiens), Q9Y5X4; inhibition of corepressor binding, % at 4.78 µM; 320,000 compounds, 0.12% hits; 1536-well;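 active means percent inhibition above the cutoff of mean plus 3 SD of all tested compounds, set per screening campaign, cut at about 20% in these data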;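 further: 0% = DMSO wells and 100% = biotin wells as full block of FRET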
#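 Material: NR2E3–RetCOR corepressor complex / Incubation: Compound–protein incubation for 5 h at 4 °C / Dosing: compound at 4.8 µM, single dose / Detection: time-resolved FRET / Benchmarks: high control biotin, low control 0.6% DMSO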
# Neddylation inh: inhibitors of cullin neddylation, primary screen, biochemical, TR-FRET, uHTS, NAE and Ubc12; 360,000 compounds, 0.58% hits; calls only at 25 µM; NEDD8-conjugating enzyme Ubc12 (Homo sapiens) + NEDD8-activating enzyme E1 regulatory …; AID 651699, 2012; in the data active means inhibition above about 36%
# Neddyl conf: blockade of NEDD8 conjugation to cullin – biochemical, TR-FRET, single concentration, confirmation | TR-FRET cullin neddylation biochemical assay | 1,800 compounds, 13% hits | AID 652217, 2013 | shares compounds with Neddylation inh | calls only at 25 µM; in the data active means inhibition above about 40%;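 further: neddylation substrate is the cullin 1 ring ligase complex with SKP2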
# * = called active by the depositor; i = inactive; nt = no result shown; + = active, no number.
SMILES,NR2E3 ag-1,PG9 Ab binder,NR1D1 modulator,NR2E3 ag-2,Neddylation inh,Neddyl conf
CSc1ccc(/C=C2\CCn3c2nc2cc(C(=O)O)ccc2c3=O)cc1,-9,-1,-7,1,+,+
NC(=O)CSc1nnc2ccc(-c3ccc(F)cc3)nn12,7,2,0,0,+,i
COc1ccc(CNC(=O)CSc2cccc3cccnc23)cc1,-20,-1,6,-2,+,i
O=S(=O)(N[C@H]1CCCC[C@@H]1N1CCOCC1)c1ccc(Cl)cc1,nt,nt,-4,nt,nt,nt
Cc1ccnc(NCc2cc(Cl)cc(Cl)c2O)c1,-2,-2,-4,nt,i,nt
COc1ccc(OC)c(/C=C/C(=O)OCC(=O)NCc2ccco2)c1,4,-1,-1,0,+,nt
CCc1nn2c(N(C)CCO)cc(C)nc2c1-c1ccc(F)cc1,-5,1,3,-1,+,i
COc1ccc(-n2ncc3c(NCc4ccco4)ncnc32)cc1,-103,4,-4,1,i,nt
O=C(NNC(=O)c1ccc2ccccc2c1O)NC1CCCCC1,-11,2,3,nt,+,i
COc1ccccc1C(=O)Nc1ccc2c(c1)nc1n2CCN(Cc2ccccc2)C1,-2,2,6,1,+,i
CCOC(=O)N1CCN(S(=O)(=O)c2ccc3c4c(cccc24)C(=O)N3)CC1,-12,0,-2,0,+,+
CCSc1nc2sc3c(c2c(=O)[nH]1)CC(C)(CC)OC3 (stereo not given),8,0,-1,-3,i,nt
COC(=O)[C@]12C[C@H](CC(=O)NCC34CC5CC(CC(C5)C3)C4)C(=O)N(Cc3ccc(Cl)cc3Cl)C1=C[C@H](C1CCCC1)O[C@@H]2C,nt,nt,5,nt,nt,nt
COc1ccc(-c2cc(C(=O)Nc3ccccc3SC)no2)cc1OC,0,-2,-3,-2,+,i
C=CCN1C(=O)c2n[nH]c(COC)c2C1c1ccc(C)cc1 (stereo not given),nt,0,2,nt,nt,nt
CCOc1ccccc1N(C(=O)c1snc(C(N)=O)c1N)C(C(=O)NCc1ccccc1)c1ccc(O)cc1 (stereo not given),-25,-1,2,nt,+,nt
COc1cc(/C=N/NC(=O)c2cc3c(ccc4ccccc43)o2)cc(OC)c1O,-26,-3,-18,6,+,nt
COc1ccccc1Oc1ccc(S(=O)(=O)N2CCOCC2)cc1S(=O)(=O)N1CCOCC1,-40,1,2,0,i,nt
COc1cccc(OC)c1C(=O)NC(=S)NNC(=O)[C@H]1C[C@@H]1c1ccccc1,-1,-1,3,-3,+,i
COc1ccccc1C(=O)NC1CCCCN(Cc2cccc(Cl)c2)C1=O (stereo not given),nt,nt,6,nt,nt,nt
CCOC(=O)c1c(CN(CC)CC)oc2ccc(OC)cc12,-3,1,3,-1,+,i
Cn1c(=O)c2cc3ccccc3nc2n(C)c1=O,-21,-1,3,2,+,+
S=c1[nH]c2nc(Cl)c(Cl)nc2[nH]1,-14,2,-7,nt,+,+
N#Cc1ccc(/C=C(\C(=O)C(=O)O)c2ccc3ccccc3n2)cc1,-107,-3,2,1,+,i
Cc1[nH]c2ccccc2c1CC#N,-15,-1,-10,1,i,nt
SMILES,NR2E3 ag-1,PG9 Ab binder,NR1D1 modulator,NR2E3 ag-2,Neddylation inh,Neddyl conf
COc1ccc(C(C)=NNS(=O)(=O)c2ccc(C)cc2)cc1OC,1,1,-9,nt,i,nt
O=C(c1nc2nc(-c3ccc(Cl)cc3)cc(C(F)(F)F)n2n1)N1CCOCC1,-9,-3,-5,0,+,i
CN[C@H]1C[C@H]2c3cc(-c4ccc5c(c4)OCO5)ccc3CCN2C[C@H]1[C@H](C)O,nt,nt,-4,nt,nt,nt
COc1ccc(-c2cc(C(F)(F)F)c(C#N)c(SCC(=O)Nc3ccccc3C#N)n2)cc1,nt,nt,nt,0,nt,nt
Cc1ccccc1C(=O)N1CCC(C(=O)Nc2ccccn2)CC1,-22,1,-4,-3,i,nt
Cc1cccc(/N=C2/NC(=O)C(Cc3ccccc3)S2)n1 (stereo not given),-23,8,5,4,i,nt
COc1ccc(NC(=O)CN(C)C(=O)c2ccc(N3CCCC3)c([N+](=O)[O-])c2)cc1,10,-3,10,-4,i,nt
S=c1[nH]nc(-c2cc(-c3ccccc3)n[nH]2)n1/N=C/c1c(Cl)cccc1Cl,0,3,-10,0,+,i
CC(C)NC(=O)c1ccc(N(Cc2ccc(Cl)cc2)S(C)(=O)=O)cc1,-19,-1,6,0,i,nt
O=C(NCCC1=CCCCC1)c1c(O)nc2ccccn2c1=O,-85,2,1,2,i,nt
O=C(NC1CCCCC1)c1cnn2c(C(F)(F)F)cc(-c3ccco3)nc12,-16,3,-7,1,+,+
CCC(NC(=O)CN1CCN(c2cccc(OC)c2)CC1)c1ccccc1 (stereo not given),nt,nt,-2,nt,nt,nt
O=C(NCc1ccccn1)c1ccc2c(=O)n3nc(Nc4ccccc4)sc3nc2c1,-15,2,-13,5,i,nt
COc1ccc(-c2cc(C(F)(F)F)nc(SCC(=O)N3CCOCC3)n2)cc1OC,-19,-1,-3,3,+,i
COc1ccc2[nH]c(C(=O)O)c(NS(=O)(=O)c3ccc(OC)c(OC)c3)c2c1,0,1,-1,-2,+,+
Cc1nc(C(=O)NCCCO)cc2c1[nH]c1ccccc12,-18,2,-5,0,+,i
Cc1noc(C)c1CSCC(=O)Nc1cc(S(=O)(=O)N2CCOCC2)ccc1OC(C)C,-2,-1,-2,-1,i,nt
O=c1c2ccccc2c(-c2ccc(O)cc2)nn1-c1cccc(C(F)(F)F)c1,8,0,3,0,i,nt
COc1cc(O)cc(/C=C/c2ccccc2)c1,-120,-1,4,nt,+,+
CCOC(=O)c1sc(Nc2ccccc2)nc1C,-124,-1,2,1,i,nt
Cc1c(C(=O)N2CCN(c3ccc(F)cc3)CC2)sc2ncnc(N3CCN(c4ccccn4)CC3)c12,-18,0,3,1,i,nt
